Tests used:
[1] = test system: Mus musculus; experiment: Antiinflammatory activity in DNFB-induced ICR mouse model of auricle edema assessed as inhibition of ear swelling at 5 mg/kg, ig administered once daily for 6 days followed by 1% DNFB solution applied on right ear measured after 24 hrs relative to untreated control; format: functional; settings: po
How it was run: (§1)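 Male ICR mice, 18-22 g, randomized by weight, 6 per group. Dosed by intragastric route once daily for 6 days; saline given to normal and model groups. Right ear coated with 10 uL 1% DNFB (DNFB in acetone/olive oil); left ear received acetone/olive oil only. Mice killed 24 h later and both ears weighed. Swelling = right minus left ear weight; inhibition calculated versus model control.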

[2] = Inhibition of soyabean 15-LOX preincubated for 5 mins followed by susbtrate addition measured after 10 mins by colorimetric method; design: species or system Glycine max
How it was run: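 Soybean lipoxygenase assessed with a commercial lipoxygenase assay kit, following the kit instructions. IC50 values determined.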

[3] = target: T1, Prostaglandin G/H synthase 1 (Ovis aries, UniProt P05979); experiment: Inhibition of ovine COX-1 using arachidonic acid as substrate incubated for 5 mins by fluorescence-based assay
T1 sequence (P05979 whole entry): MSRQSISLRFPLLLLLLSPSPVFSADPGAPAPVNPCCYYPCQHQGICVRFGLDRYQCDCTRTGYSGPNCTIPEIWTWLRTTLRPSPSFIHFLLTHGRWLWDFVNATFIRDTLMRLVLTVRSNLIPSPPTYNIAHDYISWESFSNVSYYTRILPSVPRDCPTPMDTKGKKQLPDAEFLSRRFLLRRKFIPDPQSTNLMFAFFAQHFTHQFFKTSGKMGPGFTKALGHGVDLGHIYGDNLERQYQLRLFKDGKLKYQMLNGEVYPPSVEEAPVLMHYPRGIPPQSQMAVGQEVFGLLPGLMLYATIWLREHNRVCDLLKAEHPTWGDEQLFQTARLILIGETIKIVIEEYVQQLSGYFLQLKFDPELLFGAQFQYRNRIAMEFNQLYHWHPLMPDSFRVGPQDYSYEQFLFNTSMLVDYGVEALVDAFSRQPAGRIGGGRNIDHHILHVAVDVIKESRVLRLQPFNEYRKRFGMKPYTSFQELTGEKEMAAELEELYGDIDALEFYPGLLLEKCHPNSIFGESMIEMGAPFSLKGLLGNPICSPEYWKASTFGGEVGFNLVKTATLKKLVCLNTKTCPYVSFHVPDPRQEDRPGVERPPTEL
How it was run: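 COX-1 fluorometric inhibitor-screening kit. Assay buffer, COX-1 cofactor and arachidonic acid were combined with test compound and incubated 5 min at 37 °C. Inhibition derived from RFU relative to 100%-activity and blank controls. Run in triplicate; IC50 taken from concentration curves.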

[4] = test system: RAW264.7; experiment: Cytotoxicity against mouse RAW264.7 cells assessed as cell viability up to 50 uM after 24 hrs by MTT assay; format: cell-based; settings: raw264.7, 24 h
How it was run: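 RAW264.7 cells (ATCC), about 1.0×10^5 cells/ml, were held 2 h in serum-free medium at 37°C, 5% CO2. The supernatant was replaced with RPMI 1640 containing compound at 0, 5, 10, 20, 30, 40 or 50 μM for 24 h. MTT (5 mg/mL stock) was added for the final 4 h. Formazan was dissolved in DMSO and OD570 read. Survival was compared with blank.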

[5] = test system: Mus musculus; experiment: Antiinflammatory activity in DNFB-induced ICR mouse model of auricle edema assessed as inhibition of ear swelling at 0.5 mg/kg, ig administered once daily for 6 days followed by 1% DNFB solution applied on right ear measured after 24 hrs relative to untreated control; format: functional; settings: po; how it was run: as §1

Compound: O=C(c1cc2cc(Cl)ccc2n1Cc1ccc(F)cc1)N1CCN(Cc2ccccc2)CC1
- inhibition in vivo at 5 mg/kg [1]: 24%

Compound: COc1ccc(CN2CCN(C(=O)c3cc4cc(Cl)ccc4n3Cc3ccc(F)cc3)CC2)cc1
- IC50 [2]: 83.5 nM
- inhibition in vivo at 5 mg/kg [1]: 43.1%
- IC50 [3]: 195 nM
- Activity [4]: Non-Toxic

Compound: Cc1nc(C)c(CN2CCN(C(=O)c3cc4cc(Cl)ccc4n3Cc3ccc(Cl)cc3)CC2)nc1C
- IC50 [2]: 339 nM
- inhibition in vivo at 5 mg/kg [1]: 64.9%
- IC50 [3]: 312 nM

Compound: Cc1cncc(CN2CCN(C(=O)c3cc4cc(Cl)ccc4n3Cc3ccc(F)cc3)CC2)c1
- inhibition in vivo at 5 mg/kg [1]: 25.4%

Compound: N#Cc1ccc(CN2CCN(C(=O)c3cc4cc(Cl)ccc4n3Cc3ccc(F)cc3)CC2)cc1
- inhibition in vivo at 5 mg/kg [1]: 35.4%

Compound: Cc1nc(C)c(CN2CCN(C(=O)c3cc4cc(Cl)ccc4n3Cc3ccc(F)cc3)CC2)nc1C
- inhibition in vivo at 5 mg/kg [1]: 48.3%

Compound: CN1CCN(C(=O)c2cc3cc(Cl)ccc3n2Cc2ccc(F)cc2)CC1
- inhibition in vivo at 5 mg/kg [1]: 36.7%

Compound: COc1ccc2[nH]cc(CCNC(=O)c3cc4cc(Cl)ccc4n3Cc3ccc(F)cc3)c2c1
- IC50 [2]: 66.1 nM
- inhibition in vivo at 5 mg/kg [1]: 50%
- IC50 [3]: 407 nM
- Activity [4]: Non-Toxic

Compound: O=C(c1cc2cc(Cl)ccc2n1Cc1ccc(Cl)cc1)N1CCN(Cc2ccc(F)cc2)CC1
- inhibition in vivo at 5 mg/kg [1]: 29.1%

Compound: Cc1cncc(CN2CCN(C(=O)c3cc4cc(Cl)ccc4n3Cc3ccc(Cl)cc3)CC2)c1
- inhibition in vivo at 5 mg/kg [1]: 29.8%

Compound: O=C(c1cc2cc(Cl)ccc2n1Cc1ccc(F)cc1)N1CCN(Cc2ccc3c(c2)OCO3)CC1
- inhibition in vivo at 5 mg/kg [1]: 34.2%

Compound: O=C(c1cc2cc(Cl)ccc2n1Cc1ccc(Cl)cc1)N1CCN(Cc2ccc3c(c2)OCO3)CC1
- inhibition in vivo at 5 mg/kg [1]: 32.9%

Compound: Cc1nc(C)c(CNC2CCN(C(=O)c3cc4cc(Cl)ccc4n3Cc3ccc(F)cc3)C2)nc1C (configuration not stated)
- inhibition in vivo at 5 mg/kg [1]: 49.4%

Compound: O=C(c1cc2cc(Cl)ccc2n1Cc1ccc(Cl)cc1)N1CCN(Cc2ccc(C(F)(F)F)cc2)CC1
- inhibition in vivo at 5 mg/kg [1]: 30.4%

Compound: Cc1ccc(CN2CCN(C(=O)c3cc4cc(Cl)ccc4n3Cc3ccc(Cl)cc3)CC2)cc1
- inhibition in vivo at 5 mg/kg [1]: 39.2%

Compound: COc1ccc2[nH]cc(CCNC(=O)c3cc4cc(Cl)ccc4n3Cc3ccc(Cl)cc3)c2c1
- inhibition in vivo at 5 mg/kg [1]: 44.3%

Compound: O=C(c1cc2cc(Cl)ccc2n1Cc1ccc(F)cc1)N1CCN(Cc2ccc(C(F)(F)F)cc2)CC1
- inhibition in vivo at 5 mg/kg [1]: 27.8%

Compound: Cc1nc(C)c(CNC2CCN(C(=O)c3cc4cc(Cl)ccc4n3Cc3ccc(Cl)cc3)C2)nc1C (configuration not stated)
- inhibition in vivo at 5 mg/kg [1]: 42.5%

Compound: O=C(c1cc2cc(Cl)ccc2n1Cc1ccc(Cl)cc1)N1CCN(Cc2ccc(Cl)cc2)CC1
- IC50 [2]: 210 nM
- inhibition in vivo at 5 mg/kg [1]: 40.5%
- IC50 [3]: 361 nM

Compound: Cc1ccc(CN2CCN(C(=O)c3cc4cc(Cl)ccc4n3Cc3ccc(F)cc3)CC2)cc1
- inhibition in vivo at 5 mg/kg [1]: 32.9%

Compound: C[C@@H]1C[C@H]2[C@@H]3CCC4=CC(=O)C=C[C@]4(C)[C@@]3(F)[C@@H](O)C[C@]2(C)[C@@]1(O)C(=O)CO [DEXAMETHASONE]
- inhibition in vivo at 0.5 mg/kg [5]: 46.8 to 63.8%

Compound: CC(c1cc2ccccc2s1)N(O)C(N)=O (configuration not stated) [ZILEUTON]
- IC50 [2]: 38.9 nM
